Published values from different studies.
Protocols differ between the studies behind these lines.
FGFR1 V561M: Fibroblast growth factor receptor 1 (FGFR1, Homo sapiens, UniProt P11362, V561M)
FGFR1: Fibroblast growth factor receptor 1 (FGFR1, Homo sapiens, UniProt P11362)

CC/C(=N\NC(=O)NCc1cccc(O)c1)c1ccc(O)c(C)c1O — inhibition (FGFR1 V561M; enzyme activity, inhibitor; 0.1 µM): 10.8%
Cc1noc([C@H]2C[C@@H](c3ccc(C(F)(F)F)cc3)CN(C(=O)N3CCS(=O)(=O)C3)C2)n1 — remaining binding (FGFR1; cell-free assay, competition with immobilised ligand; 1 µM): 100%
C[S+]([O-])c1ccc(-c2nc(-c3ccncc3)c(-c3ccc(F)cc3)[nH]2)cc1 (stereo not drawn) — remaining signal (FGFR1; cell-free assay; 0.5 µM): 90.7%
Cc1ccc(C(=O)NCc2ccsc2)cc1C#Cc1cn(C(C)C)c2ncnc(N)c12 — activity vs control (FGFR1; enzyme activity, inhibitor; 1 µM): 33%
C/C=C/C(=O)NCc1ccc(-n2nc3c(=O)[nH]nc(N)c3c2-c2oc3ccc(C)cc3c2C)cc1 — inhibition (FGFR1; enzyme activity, inhibitor, ELISA; 10 nM): 11.1%
Cc1c[nH]c2nccc(Oc3c(F)cc(Nc4cc(Cl)nc(N)n4)cc3F)c12 — remaining binding (FGFR1; cell-free assay, competition with immobilised ligand; 0.1 µM): 100%
COc1cc(/C=C/C(=O)c2ccc(NC3=C(Cl)C(=O)c4ccccc4C3=O)cc2)cc(OC)c1OC — inhibition (FGFR1; enzyme activity, inhibitor, ADP detection; 1 µM): > 70%
CCC(=O)N[C@@H]1CC[C@H](C(=O)N(C)c2ccc(-c3nc4ccccc4o3)cc2)C1 — remaining binding (FGFR1; cell-free assay, competition with immobilised ligand; 1 µM): 87%
COc1cc2ncnc(Nc3ccc(Oc4ccccc4)cc3C)c2cc1OC — inhibition (FGFR1; enzyme activity, inhibitor; 1 µM): 5%
C[C@@H]1CN(c2cc(-c3n[nH]c4ccc(OC5(C)CC5)cc34)ncn2)C[C@H](C)O1 — remaining binding (FGFR1; cell-free assay, competition with immobilised ligand; 0.1 µM): 100%
CCN(CC)CCNC(=O)c1c(C)[nH]c(/C=C2\C(=O)Nc3ccc(F)cc32)c1C — remaining signal (FGFR1; cell-free assay; 0.5 µM): 66.1%
CNC(=O)c1cc(Oc2ccc(NC(=O)Nc3ccc(Cl)c(C(F)(F)F)c3)cc2)ccn1 — inhibition (FGFR1 V561M; cell-free assay; 0.3 µM): 26%
O=C1Nc2ccc(Cl)cc2C1=Cc1cc(Cl)c(O)c(Cl)c1 — remaining signal (FGFR1; cell-free assay; 0.5 µM): 90.8%
Cc1cc(NC(=O)c2cccc(S(F)(F)(F)(F)F)c2)cc(-n2ccn3nc(-c4cccnc4)cc23)c1 — remaining binding (FGFR1; cell-free assay, competition with immobilised ligand; 1 µM): 100%
O=C1NC(=O)c2cc(Nc3ccc(F)cc3)c(Nc3ccc(F)cc3)cc21 — remaining signal (FGFR1; cell-free assay; 0.5 µM): 92.1%
Cc1ccc(NC(=O)c2ccc(C)c(C(F)(F)F)c2)cc1C#Cc1nn(C2CCC(O)CC2)c2ncnc(N)c12 (stereo not drawn) — remaining signal (FGFR1 V561M; cell-free assay; 10 µM): 40%
CCOc1cc(-c2nncn2C)ccc1Nc1ncc2cc(C)nc(NCC(C)(C)C)c2n1 — inhibition (FGFR1; enzyme activity, inhibitor, FRET; 1 µM): < 15%
CSc1nc(C)c(-c2ccnc(Nc3ccc(N4CCOCC4)cc3)c2)[nH]1 — inhibition (FGFR1; cell-free assay, inhibitor; 10 µM): 26.2%
C=CC(=O)Nc1cccc(-n2nc3c(=O)[nH]nc(N)c3c2-c2oc3ccc(C)cc3c2C)c1 — inhibition (FGFR1; enzyme activity, inhibitor, ELISA; 10 nM): 10.6%
C=CC(=O)Nc1cc(Nc2nccc(Nc3cc(Cl)c(F)cc3C(C)(C)O)n2)c(OC)cc1N1CC[C@@H](N(C)C)C1 — inhibition (FGFR1 V561M; enzyme activity, inhibitor; 1 µM): 1%
CNCc1ccccc1-c1csc([C@@H](C)Nc2nc(C)nc3cc(OC)c(OC)cc23)c1 — remaining binding (FGFR1; cell-free assay, competition with immobilised ligand; 1 µM): 100%
Oc1ccc(-c2nc(-c3ccncc3)c(-c3ccc(F)cc3)[nH]2)cc1 — remaining signal (FGFR1; cell-free assay; 0.5 µM): 86.8%
Cc1cc(NC(=O)c2cccc3cc(-c4cccc5[nH]nc(N)c45)ccc23)ccc1F — activity vs control (FGFR1 V561M; enzyme activity, inhibitor; 0.1 µM): 92%
O=S(=O)(NC1CCC(c2cc(F)ccc2F)(S(=O)(=O)c2ccc(Cl)cc2)CC1)C(F)(F)F (stereo not drawn) — remaining binding (FGFR1; cell-free assay, competition with immobilised ligand; 1 µM): 100%
Oc1cccc(-c2nc(N3CCOCC3)c3oc4ncccc4c3n2)c1 — remaining signal (FGFR1; cell-free assay; 0.5 µM): 91.7%
CC(=O)N1CCC(c2ccc(C(=O)NC3=NCCN3)cc2C(F)(F)F)CC1 — remaining binding (FGFR1; cell-free assay, competition with immobilised ligand; 1 µM): 100%
CN(c1nccc(-c2cnn3ncccc23)n1)C1CC1 — remaining binding (FGFR1; binding; 1 µM): 75%
